Assay results taken from ChEMBL document CHEMBL4138242, “Synthesis and antibacterial evaluation of novel cationic chalcone derivatives possessing broad spectrum antibacterial activity” (Eur J Med Chem, 2018).

System: Staphylococcus aureus
Test: Antibacterial activity against Staphylococcus aureus ATCC 29213 after 16 to 20 hrs by broth microdilution method
Type: functional
Conditions: not given
Procedure, shortened: (§1)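 Broth microdilution per CLSI. Bacteria grown 4-6 h (about 10⁸ CFU/mL), then diluted to about 10⁶ CFU/mL. Medium: Mueller-Hinton broth, except Luria-Bertani broth for E. coli. Compounds in sterile water, twofold series 256-0.5 µg/mL, mixed 1:1 with inoculum, 37 °C for 16-20 h. MIC is the lowest concentration without visible growth. Duplicate wells; experiment repeated at least twice.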

| SMILES | MIC [µg/mL] |
| --- | --- |
| CCCCCCCC[N+](C)(C)CC(=O)Nc1ccc(C(=O)/C=C/c2ccc(F)cc2F)cc1.[Cl-] | 2 |

System: Enterococcus faecalis
Test: Antibacterial activity against Enterococcus faecalis ATCC 29212 after 16 to 20 hrs by broth microdilution method
Type: functional
Conditions: not given
Procedure, shortened: as §1

| SMILES | MIC [µg/mL] |
| --- | --- |
| CCCCCCCC[N+](C)(C)CC(=O)Nc1ccc(C(=O)/C=C/c2ccc(F)cc2F)cc1.[Cl-] | 2 |

System: Escherichia coli
Test: Antibacterial activity against Escherichia coli ATCC 25922 after 16 to 20 hrs by broth microdilution method
Type: functional
Conditions: not given
Procedure, shortened: as §1

| SMILES | MIC [µg/mL] |
| --- | --- |
| CCCCCCCC[N+](C)(C)CC(=O)Nc1ccc(C(=O)/C=C/c2ccc(F)cc2F)cc1.[Cl-] | 4 |

System: Salmonella enterica
Test: Antibacterial activity against Salmonella enterica ATCC 13076 after 16 to 20 hrs by broth microdilution method
Type: functional
Conditions: not given
Procedure, shortened: as §1

| SMILES | MIC [µg/mL] |
| --- | --- |
| CCCCCCCC[N+](C)(C)CC(=O)Nc1ccc(C(=O)/C=C/c2ccc(F)cc2F)cc1.[Cl-] | 4 |

System: not listed separately
Test: Hemolytic activity in sheep RBC after 1 hr
Type: ADME, cell-based, Ovis aries, Erythrocyte
Conditions: sheep red blood cells (erythrocytes)
Procedure, shortened: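 Sheep red blood cells (150 µL suspension) mixed with 50 µL of compound dilutions (5120-10 µg/mL), 1 h at 37 °C, then centrifuged. Supernatant read at 540 nm. Percent hemolysis calculated relative to RBC-only control (0%) and 0.1% Triton X-100 (100%).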

| SMILES | HC50 at 1 h [µg/mL] |
| --- | --- |
| CCCCCCCC[N+](C)(C)CC(=O)Nc1ccc(C(=O)/C=C/c2ccc(F)cc2F)cc1.[Cl-] | 54 |

System: Staphylococcus aureus
Test: Antibacterial activity against methicillin-resistant Staphylococcus aureus clinical isolate 1105183 cono7 after 16 to 20 hrs by broth microdilution method
Type: functional
Conditions: not given
Procedure, shortened: (§2)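 CLSI broth microdilution in Mueller-Hinton broth. A 4-6 h culture was diluted to about 10⁶ CFU/mL and mixed 1:1 with compound dilutions prepared at 256 to 0.5 µg/mL from aqueous stocks. Plates were incubated at 37 °C for 16-20 h and read visually for MIC. Each concentration was run in duplicate, and the experiment was repeated at least twice. Vancomycin and meropenem were comparators.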

| SMILES | MIC [µg/mL] |
| --- | --- |
| CCCCCCCC[N+](C)(C)CC(=O)Nc1ccc(C(=O)/C=C/c2ccc(F)cc2F)cc1.[Cl-] | 1 |

System: Staphylococcus aureus
Test: Antibacterial activity against methicillin-resistant Staphylococcus aureus clinical isolate 20130911034sau after 16 to 20 hrs by broth microdilution method
Type: functional
Conditions: not given
Procedure, shortened: as §2

| SMILES | MIC [µg/mL] |
| --- | --- |
| CCCCCCCC[N+](C)(C)CC(=O)Nc1ccc(C(=O)/C=C/c2ccc(F)cc2F)cc1.[Cl-] | 1 |

System: Staphylococcus aureus
Test: Antibacterial activity against methicillin-resistant Staphylococcus aureus clinical isolate 0831010 after 16 to 20 hrs by broth microdilution method
Type: functional
Conditions: not given
Procedure, shortened: as §2

| SMILES | MIC [µg/mL] |
| --- | --- |
| CCCCCCCC[N+](C)(C)CC(=O)Nc1ccc(C(=O)/C=C/c2ccc(F)cc2F)cc1.[Cl-] | 0.5 |

System: Staphylococcus aureus
Test: Antibacterial activity against methicillin-resistant Staphylococcus aureus clinical isolate 1104060 after 16 to 20 hrs by broth microdilution method
Type: functional
Conditions: not given
Procedure, shortened: as §2

| SMILES | MIC [µg/mL] |
| --- | --- |
| CCCCCCCC[N+](C)(C)CC(=O)Nc1ccc(C(=O)/C=C/c2ccc(F)cc2F)cc1.[Cl-] | 8 |

System: Staphylococcus aureus
Test: Antibacterial activity against methicillin-resistant Staphylococcus aureus clinical isolate 20131012632sau after 16 to 20 hrs by broth microdilution method
Type: functional
Conditions: not given
Procedure, shortened: as §2

| SMILES | MIC [µg/mL] |
| --- | --- |
| CCCCCCCC[N+](C)(C)CC(=O)Nc1ccc(C(=O)/C=C/c2ccc(F)cc2F)cc1.[Cl-] | 4 |

System: Staphylococcus aureus
Test: Antibacterial activity against methicillin-resistant Staphylococcus aureus clinical isolate 1207007 after 16 to 20 hrs by broth microdilution method
Type: functional
Conditions: not given
Procedure, shortened: as §2

| SMILES | MIC [µg/mL] |
| --- | --- |
| CCCCCCCC[N+](C)(C)CC(=O)Nc1ccc(C(=O)/C=C/c2ccc(F)cc2F)cc1.[Cl-] | 0.5 |

System: Staphylococcus aureus
Test: Antibacterial activity against methicillin-resistant Staphylococcus aureus clinical isolate 1-may after 16 to 20 hrs by broth microdilution method
Type: functional
Conditions: not given
Procedure, shortened: as §2

| SMILES | MIC [µg/mL] |
| --- | --- |
| CCCCCCCC[N+](C)(C)CC(=O)Nc1ccc(C(=O)/C=C/c2ccc(F)cc2F)cc1.[Cl-] | 1 |

System: Staphylococcus aureus
Test: Antibacterial activity against methicillin-resistant Staphylococcus aureus clinical isolate 0906202 after 16 to 20 hrs by broth microdilution method
Type: functional
Conditions: not given
Procedure, shortened: as §2

| SMILES | MIC [µg/mL] |
| --- | --- |
| CCCCCCCC[N+](C)(C)CC(=O)Nc1ccc(C(=O)/C=C/c2ccc(F)cc2F)cc1.[Cl-] | 4 |

System: Staphylococcus aureus
Test: Antibacterial activity against methicillin-resistant Staphylococcus aureus clinical isolate 1208143 after 16 to 20 hrs by broth microdilution method
Type: functional
Conditions: not given
Procedure, shortened: as §2

| SMILES | MIC [µg/mL] |
| --- | --- |
| CCCCCCCC[N+](C)(C)CC(=O)Nc1ccc(C(=O)/C=C/c2ccc(F)cc2F)cc1.[Cl-] | 2 |

System: Klebsiella pneumoniae
Test: Antibacterial activity against drug-resistant carbapenemase producing Klebsiella pneumoniae clinical isolate KP-14-8 after 16 to 20 hrs by broth microdilution method
Type: functional
Conditions: not given
Procedure, shortened: as §2

| SMILES | MIC [µg/mL] |
| --- | --- |
| CCCCCCCC[N+](C)(C)CC(=O)Nc1ccc(C(=O)/C=C/c2ccc(F)cc2F)cc1.[Cl-] | 4 |

System: Klebsiella pneumoniae
Test: Antibacterial activity against drug-resistant carbapenemase producing Klebsiella pneumoniae clinical isolate KP-13-45 after 16 to 20 hrs by broth microdilution method
Type: functional
Conditions: not given
Procedure, shortened: as §2

| SMILES | MIC [µg/mL] |
| --- | --- |
| CCCCCCCC[N+](C)(C)CC(=O)Nc1ccc(C(=O)/C=C/c2ccc(F)cc2F)cc1.[Cl-] | 8 |

System: Klebsiella pneumoniae
Test: Antibacterial activity against drug-resistant carbapenemase producing Klebsiella pneumoniae clinical isolate KP-14-3 after 16 to 20 hrs by broth microdilution method
Type: functional
Conditions: not given
Procedure, shortened: as §2

| SMILES | MIC [µg/mL] |
| --- | --- |
| CCCCCCCC[N+](C)(C)CC(=O)Nc1ccc(C(=O)/C=C/c2ccc(F)cc2F)cc1.[Cl-] | 8 |

System: Klebsiella pneumoniae
Test: Antibacterial activity against drug-resistant carbapenemase producing Klebsiella pneumoniae clinical isolate KP-14-1 after 16 to 20 hrs by broth microdilution method
Type: functional
Conditions: not given
Procedure, shortened: as §2

| SMILES | MIC [µg/mL] |
| --- | --- |
| CCCCCCCC[N+](C)(C)CC(=O)Nc1ccc(C(=O)/C=C/c2ccc(F)cc2F)cc1.[Cl-] | 8 |

System: Klebsiella pneumoniae
Test: Antibacterial activity against drug-resistant carbapenemase producing Klebsiella pneumoniae clinical isolate KP-14-4 after 16 to 20 hrs by broth microdilution method
Type: functional
Conditions: not given
Procedure, shortened: as §2

| SMILES | MIC [µg/mL] |
| --- | --- |
| CCCCCCCC[N+](C)(C)CC(=O)Nc1ccc(C(=O)/C=C/c2ccc(F)cc2F)cc1.[Cl-] | 4 |

System: Klebsiella pneumoniae
Test: Antibacterial activity against drug-resistant carbapenemase producing Klebsiella pneumoniae clinical isolate KP-13-54 after 16 to 20 hrs by broth microdilution method
Type: functional
Conditions: not given
Procedure, shortened: as §2

| SMILES | MIC [µg/mL] |
| --- | --- |
| CCCCCCCC[N+](C)(C)CC(=O)Nc1ccc(C(=O)/C=C/c2ccc(F)cc2F)cc1.[Cl-] | 4 |

System: Klebsiella pneumoniae
Test: Antibacterial activity against drug-resistant carbapenemase producing Klebsiella pneumoniae clinical isolate KP-14-2 after 16 to 20 hrs by broth microdilution method
Type: functional
Conditions: not given
Procedure, shortened: as §2

| SMILES | MIC [µg/mL] |
| --- | --- |
| CCCCCCCC[N+](C)(C)CC(=O)Nc1ccc(C(=O)/C=C/c2ccc(F)cc2F)cc1.[Cl-] | 16 |
